Measurements reported in ChEMBL document CHEMBL5058577, “EUbOPEN Chemogenomics Library 2 (Multiplex)” (2022).

Test system: Fibroblast
Assay: Multiplex assay against human fibroblast
Type: toxicity, cell-based
Procedure, shortened: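 With compound added, live cells were imaged on a CQ1 microscope at 37°C and 5% CO2; staining with Hoechst33342, BioTracker Green Microtubule Cytoskeleton Dye, MitoTracker Red and Annexin V Alexa Fluor 680 had been done at seeding. The CellPathfinder machine-learning gating scheme split cells into Hoechst high-intensity objects or normal cells, normal cells into healthy, pyknosed or fragmented nuclei, and pyknosed cells into mitotic or apoptotic. The tubulin, mitochondrial-mass and membrane-permeability phenotypes are per cents of healthy-nucleus cells.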

[1] = 12 h, 1 µM, compound concentration 1 uM, replicate 1
[2] = 12 h, 1 µM, compound concentration 1 uM, replicate 2
[3] = 12 h, 10 µM, compound concentration 10 uM, replicate 1
[4] = 12 h, 10 µM, compound concentration 10 uM, replicate 2
[5] = 24 h, 1 µM, compound concentration 1 uM, replicate 1
[6] = 24 h, 1 µM, compound concentration 1 uM, replicate 2
[7] = 24 h, 10 µM, compound concentration 10 uM, replicate 1
[8] = 24 h, 10 µM, compound concentration 10 uM, replicate 2
[9] = 48 h, 1 µM, compound concentration 1 uM, replicate 1
[10] = 48 h, 1 µM, compound concentration 1 uM, replicate 2
[11] = 48 h, 10 µM, compound concentration 10 uM, replicate 1
[12] = 48 h, 10 µM, compound concentration 10 uM, replicate 2

S=C(NCCCc1c[nH]cn1)NCCCN(Cc1ccc(Cl)c(Cl)c1)c1ccc(Br)cn1
Population Apoptotic (%) [1]: 40%
Population Fragmented Nuclei (%) [1]: 13%
Population Healthy Nuclei (%) [1]: 71%
Population Hoechst High Intensity Objects (%) [1]: 5%
Population Membrane Permeable-Phenotype (%) [1]: 1%
Population Mitochondria Different-Phenotype (%) [1]: 5%
Population Mitotic Cells (%) [1]: 60%
Population Normal (%) [1]: 94%
Population Pyknosed Nuclei (%) [1]: 14%
Population Tubulin-Different-Phenotype (%) [1]: 26%
Total Cell Count [1]: 142
Population Apoptotic (%) [2]: 31%
Population Fragmented Nuclei (%) [2]: 30%
Population Healthy Nuclei (%) [2]: 50%
Population Hoechst High Intensity Objects (%) [2]: 4%
Population Membrane Permeable-Phenotype (%) [2]: 5%
Population Mitochondria Different-Phenotype (%) [2]: 6%
Population Mitotic Cells (%) [2]: 68%
Population Normal (%) [2]: 95%
Population Pyknosed Nuclei (%) [2]: 18%
Population Tubulin-Different-Phenotype (%) [2]: 37%
Total Cell Count [2]: 181
Population Apoptotic (%) [3]: 47%
Population Fragmented Nuclei (%) [3]: 27%
Population Healthy Nuclei (%) [3]: 56%
Population Hoechst High Intensity Objects (%) [3]: 3%
Population Membrane Permeable-Phenotype (%) [3]: 0%
Population Mitochondria Different-Phenotype (%) [3]: 15%
Population Mitotic Cells (%) [3]: 52%
Population Normal (%) [3]: 96%
Population Pyknosed Nuclei (%) [3]: 16%
Population Tubulin-Different-Phenotype (%) [3]: 89%
Total Cell Count [3]: 220
Population Apoptotic (%) [4]: 52%
Population Fragmented Nuclei (%) [4]: 34%
Population Healthy Nuclei (%) [4]: 53%
Population Hoechst High Intensity Objects (%) [4]: 5%
Population Mitochondria Different-Phenotype (%) [4]: 10%
Population Mitotic Cells (%) [4]: 47%
Population Normal (%) [4]: 94%
Population Pyknosed Nuclei (%) [4]: 12%
Total Cell Count [4]: 279
Population Apoptotic (%) [5]: 69%
Population Fragmented Nuclei (%) [5]: 15%
Population Healthy Nuclei (%) [5]: 74%
Population Hoechst High Intensity Objects (%) [5]: 4%
Population Membrane Permeable-Phenotype (%) [5]: 2%
Population Mitochondria Different-Phenotype (%) [5]: 2%
Population Mitotic Cells (%) [5]: 30%
Population Normal (%) [5]: 95%
Population Pyknosed Nuclei (%) [5]: 9%
Population Tubulin-Different-Phenotype (%) [5]: 28%
Total Cell Count [5]: 137
Population Apoptotic (%) [6]: 23%
Population Fragmented Nuclei (%) [6]: 30%
Population Healthy Nuclei (%) [6]: 57%
Population Hoechst High Intensity Objects (%) [6]: 1%
Population Mitochondria Different-Phenotype (%) [6]: 6%
Population Mitotic Cells (%) [6]: 76%
Population Normal (%) [6]: 98%
Population Pyknosed Nuclei (%) [6]: 11%
Population Tubulin-Different-Phenotype (%) [6]: 42%
Total Cell Count [6]: 183
Population Apoptotic (%) [7]: 66%
Population Fragmented Nuclei (%) [7]: 22%
Population Healthy Nuclei (%) [7]: 61%
Population Hoechst High Intensity Objects (%) [7]: 1%
Population Membrane Permeable-Phenotype (%) [7]: 0%
Population Mitochondria Different-Phenotype (%) [7]: 19%
Population Mitotic Cells (%) [7]: 33%
Population Normal (%) [7]: 98%
Population Pyknosed Nuclei (%) [7]: 15%
Population Tubulin-Different-Phenotype (%) [7]: 93%
Total Cell Count [7]: 214
Population Apoptotic (%) [8]: 61%
Population Fragmented Nuclei (%) [8]: 27%
Population Healthy Nuclei (%) [8]: 59%
Population Hoechst High Intensity Objects (%) [8]: 4%
Population Membrane Permeable-Phenotype (%) [8]: 2%
Population Mitochondria Different-Phenotype (%) [8]: 7%
Population Mitotic Cells (%) [8]: 38%
Population Normal (%) [8]: 95%
Population Pyknosed Nuclei (%) [8]: 13%
Population Tubulin-Different-Phenotype (%) [8]: 95%
Total Cell Count [8]: 248
Population Apoptotic (%) [9]: 75%
Population Fragmented Nuclei (%) [9]: 27%
Population Healthy Nuclei (%) [9]: 67%
Population Hoechst High Intensity Objects (%) [9]: 3%
Population Membrane Permeable-Phenotype (%) [9]: 0%
Population Mitochondria Different-Phenotype (%) [9]: 0%
Population Mitotic Cells (%) [9]: 25%
Population Normal (%) [9]: 96%
Population Pyknosed Nuclei (%) [9]: 5%
Population Tubulin-Different-Phenotype (%) [9]: 24%
Total Cell Count [9]: 156
Population Apoptotic (%) [10]: 35%
Population Fragmented Nuclei (%) [10]: 30%
Population Healthy Nuclei (%) [10]: 59%
Population Hoechst High Intensity Objects (%) [10]: 4%
Population Membrane Permeable-Phenotype (%) [10]: 5%
Population Mitochondria Different-Phenotype (%) [10]: 3%
Population Mitotic Cells (%) [10]: 64%
Population Normal (%) [10]: 95%
Population Pyknosed Nuclei (%) [10]: 10%
Population Tubulin-Different-Phenotype (%) [10]: 36%
Total Cell Count [10]: 178
Population Apoptotic (%) [11]: 62%
Population Fragmented Nuclei (%) [11]: 27%
Population Healthy Nuclei (%) [11]: 59%
Population Hoechst High Intensity Objects (%) [11]: 6%
Population Membrane Permeable-Phenotype (%) [11]: 0%
Population Mitochondria Different-Phenotype (%) [11]: 7%
Population Mitotic Cells (%) [11]: 37%
Population Normal (%) [11]: 93%
Population Pyknosed Nuclei (%) [11]: 12%
Population Tubulin-Different-Phenotype (%) [11]: 91%
Total Cell Count [11]: 230
Population Apoptotic (%) [12]: 63%
Population Fragmented Nuclei (%) [12]: 31%
Population Healthy Nuclei (%) [12]: 60%
Population Hoechst High Intensity Objects (%) [12]: 5%
Population Mitochondria Different-Phenotype (%) [12]: 1%
Population Mitotic Cells (%) [12]: 36%
Population Normal (%) [12]: 94%
Population Pyknosed Nuclei (%) [12]: 7%
Population Tubulin-Different-Phenotype (%) [12]: 86%
Total Cell Count [12]: 293

CC(C)(O)C(=O)N1CCN(c2ccc(C(F)(F)F)c(C3=C(c4c[nH]c5ccccc45)C(=O)NC3=O)c2)CC1
Population Apoptotic (%) [1]: 41%
Population Fragmented Nuclei (%) [1]: 14%
Population Healthy Nuclei (%) [1]: 68%
Population Hoechst High Intensity Objects (%) [1]: 2%
Population Membrane Permeable-Phenotype (%) [1]: 0%
Population Mitochondria Different-Phenotype (%) [1]: 9%
Population Mitotic Cells (%) [1]: 58%
Population Normal (%) [1]: 97%
Population Pyknosed Nuclei (%) [1]: 17%
Population Tubulin-Different-Phenotype (%) [1]: 30%
Total Cell Count [1]: 144
Population Apoptotic (%) [2]: 32%
Population Fragmented Nuclei (%) [2]: 30%
Population Healthy Nuclei (%) [2]: 46%
Population Hoechst High Intensity Objects (%) [2]: 5%
Population Membrane Permeable-Phenotype (%) [2]: 5%
Population Mitochondria Different-Phenotype (%) [2]: 5%
Population Mitotic Cells (%) [2]: 67%
Population Normal (%) [2]: 94%
Population Pyknosed Nuclei (%) [2]: 22%
Population Tubulin-Different-Phenotype (%) [2]: 56%
Total Cell Count [2]: 170
Population Apoptotic (%) [3]: 33%
Population Fragmented Nuclei (%) [3]: 17%
Population Healthy Nuclei (%) [3]: 50%
Population Hoechst High Intensity Objects (%) [3]: 4%
Population Membrane Permeable-Phenotype (%) [3]: 1%
Population Mitochondria Different-Phenotype (%) [3]: 25%
Population Mitotic Cells (%) [3]: 66%
Population Normal (%) [3]: 96%
Population Pyknosed Nuclei (%) [3]: 32%
Population Tubulin-Different-Phenotype (%) [3]: 83%
Total Cell Count [3]: 125
Population Apoptotic (%) [4]: 35%
Population Fragmented Nuclei (%) [4]: 26%
Population Healthy Nuclei (%) [4]: 31%
Population Hoechst High Intensity Objects (%) [4]: 6%
Population Membrane Permeable-Phenotype (%) [4]: 15%
Population Mitochondria Different-Phenotype (%) [4]: 10%
Population Mitotic Cells (%) [4]: 64%
Population Normal (%) [4]: 93%
Population Pyknosed Nuclei (%) [4]: 42%
Population Tubulin-Different-Phenotype (%) [4]: 90%
Total Cell Count [4]: 137
Population Apoptotic (%) [5]: 50%
Population Fragmented Nuclei (%) [5]: 22%
Population Healthy Nuclei (%) [5]: 61%
Population Hoechst High Intensity Objects (%) [5]: 1%
Population Membrane Permeable-Phenotype (%) [5]: 0%
Population Mitochondria Different-Phenotype (%) [5]: 3%
Population Mitotic Cells (%) [5]: 50%
Population Normal (%) [5]: 98%
Population Pyknosed Nuclei (%) [5]: 16%
Population Tubulin-Different-Phenotype (%) [5]: 40%
Total Cell Count [5]: 161
Population Apoptotic (%) [6]: 31%
Population Fragmented Nuclei (%) [6]: 31%
Population Healthy Nuclei (%) [6]: 45%
Population Hoechst High Intensity Objects (%) [6]: 8%
Population Membrane Permeable-Phenotype (%) [6]: 2%
Population Mitochondria Different-Phenotype (%) [6]: 8%
Population Mitotic Cells (%) [6]: 68%
Population Normal (%) [6]: 91%
Population Pyknosed Nuclei (%) [6]: 23%
Population Tubulin-Different-Phenotype (%) [6]: 58%
Total Cell Count [6]: 176
Population Apoptotic (%) [7]: 26%
Population Fragmented Nuclei (%) [7]: 24%
Population Healthy Nuclei (%) [7]: 40%
Population Hoechst High Intensity Objects (%) [7]: 7%
Population Membrane Permeable-Phenotype (%) [7]: 2%
Population Mitochondria Different-Phenotype (%) [7]: 30%
Population Mitotic Cells (%) [7]: 73%
Population Normal (%) [7]: 92%
Population Pyknosed Nuclei (%) [7]: 34%
Population Tubulin-Different-Phenotype (%) [7]: 79%
Total Cell Count [7]: 131
Population Apoptotic (%) [8]: 36%
Population Fragmented Nuclei (%) [8]: 27%
Population Healthy Nuclei (%) [8]: 33%
Population Hoechst High Intensity Objects (%) [8]: 3%
Population Membrane Permeable-Phenotype (%) [8]: 6%
Population Mitochondria Different-Phenotype (%) [8]: 20%
Population Mitotic Cells (%) [8]: 63%
Population Normal (%) [8]: 96%
Population Pyknosed Nuclei (%) [8]: 39%
Population Tubulin-Different-Phenotype (%) [8]: 90%
Total Cell Count [8]: 138
Population Apoptotic (%) [9]: 64%
Population Fragmented Nuclei (%) [9]: 21%
Population Healthy Nuclei (%) [9]: 61%
Population Hoechst High Intensity Objects (%) [9]: 5%
Population Membrane Permeable-Phenotype (%) [9]: 0%
Population Mitochondria Different-Phenotype (%) [9]: 12%
Population Mitotic Cells (%) [9]: 36%
Population Normal (%) [9]: 94%
Population Pyknosed Nuclei (%) [9]: 17%
Population Tubulin-Different-Phenotype (%) [9]: 38%
Total Cell Count [9]: 155
Population Apoptotic (%) [10]: 41%
Population Fragmented Nuclei (%) [10]: 33%
Population Healthy Nuclei (%) [10]: 37%
Population Hoechst High Intensity Objects (%) [10]: 7%
Population Membrane Permeable-Phenotype (%) [10]: 1%
Population Mitochondria Different-Phenotype (%) [10]: 15%
Population Mitotic Cells (%) [10]: 58%
Population Normal (%) [10]: 92%
Population Pyknosed Nuclei (%) [10]: 28%
Population Tubulin-Different-Phenotype (%) [10]: 67%
Total Cell Count [10]: 165
Population Apoptotic (%) [11]: 54%
Population Fragmented Nuclei (%) [11]: 33%
Population Healthy Nuclei (%) [11]: 27%
Population Hoechst High Intensity Objects (%) [11]: 12%
Population Membrane Permeable-Phenotype (%) [11]: 0%
Population Mitochondria Different-Phenotype (%) [11]: 53%
Population Mitotic Cells (%) [11]: 45%
Population Normal (%) [11]: 87%
Population Pyknosed Nuclei (%) [11]: 38%
Population Tubulin-Different-Phenotype (%) [11]: 93%
Total Cell Count [11]: 123
Population Fragmented Nuclei (%) [12]: 35%
Population Healthy Nuclei (%) [12]: 25%
Population Hoechst High Intensity Objects (%) [12]: 6%
Population Membrane Permeable-Phenotype (%) [12]: 10%
Population Mitochondria Different-Phenotype (%) [12]: 30%
Population Normal (%) [12]: 93%
Population Pyknosed Nuclei (%) [12]: 40%
Population Tubulin-Different-Phenotype (%) [12]: 83%
Total Cell Count [12]: 129
